Screening results (PubChem BioAssay)
An excerpt weighted towards active compounds, which were near 3% of everything screened.
Yeast lifespan up = extends the lifespan of yeast | S. cerevisiae growth with nicotinamide, OD615; deaD strain in restrictive glucose medium | inhibition of the nicotinamide effect, % at 10 µM | 130,000 compounds, 0.68% hits | AID 775;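 active = inhibition above a set limit, placed 3 SD over the median of all compounds, cut at about 26% in these data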;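 note: 0% = nicotinamide-treated wells and 100% = cells grown without nicotinamide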
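System: Modified budding yeast, DeaD strain | Buffer or medium: Restrictive glucose medium | Also added: 1.5 mM nicotinamide | Doses: 10 µM single point, 0.25% DMSO | Schedule: 48 h compound exposure at 30 °C, humidified | Detection: Absorbance at 615 nm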
Ins promoter up = MIN6 insulin promoter up-regulation; MIN6 insulin promoter-GFP reporter, high-content imaging; stronger effect = higher value; z-score at 5 µM; 190,000 compounds, 0.3% hits; AID 1625;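 active = z-score above 3 at 5 µM with at least 500 cells counted in the well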
Insulin prom inh = TRM-6 insulin promoter activity inhibition. TRM-6 cells, insulin promoter-eGFP reporter, imaging; reporter expression induced with tamoxifen. inhibition, % at 2 µM. 130,000 compounds, 0.9% hits. AID 1273;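 active = inhibition above the mean plus 3 SD, with well images judged a real hit on visual review, cut at about 60% in these data, passing the limit was not always enough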
RAM inhibit = inhibitors of the yeast RAM network; inhibition, % at 50 µM; S. cerevisiae dse1pr::URA3 reporter, 5-FOA growth OD615, 2 d; analog-sensitive cbk1-as2 kinase mutant strain; 190,000 compounds, 1.8% hits;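 active = inhibition above a set limit, 3 SD over mean compound inhibition, cut at about 8.4% in these data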;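 note: 0% = DMSO-only wells with no growth and 100% = 10 µM 1-NA-PP1 full growth; inhibition rescues growth on 5-FOA so higher OD means more RAM inhibition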
Yeast growth inh = reduces growth of yeast BB579 in restrictive medium | S. cerevisiae BB579 growth, OD615, 48 h | inhibition, % at 10 µM | 140,000 compounds, 0.51% hits | AID 804;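 active = inhibition above a set limit, 3 SD over the mean compound inhibition, cut at about 44% in these data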
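Test system: DeaD yeast strain BB579 / Buffer or medium: restrictive glucose-based CSMM-D medium / Doses: single 10 µM dose / Schedule: 4 h cell preincubation, 48 h compound exposure, 30 °C humidified / Technique: culture absorbance at 615 nm / Controls: amphotericin B positive control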
Active calls of the source: *; ? = inconclusive; . = no result shown.

SMILES | Yeast lifespan up | Ins promoter up | Insulin prom inh | RAM inhibit | Yeast growth inh
CCOc1ccc(NC(=O)c2ccccn2)cc1 | -4.1 | -0.48 | -42.9 | -0.4 | 3.5
CCOC(=O)C1=C(Cc2ccc(C)cc2)C(=O)c2ccccc2C1=O | 4.0 | 1.78 | 8.3 | 9.6* | -84.7
CC(=O)c1ccc(NC(=O)CCCN2C(=O)/C(=C/C(C)=C/c3ccccc3)SC2=S)cc1 | 1.6 | -0.65 | 0.0 | 10.4* | -25.1
COc1ccccc1C(CNC(=O)c1ccc(S(=O)(=O)NCc2ccco2)cc1)N(C)C (stereo not given) | 0.6 | . | -57.9 | 0.1 | -34.7
c1nc(NC2CCCCCC2)c2[nH]cnc2n1 | -3.9 | 0.49 | 70.0* | 1.8 | -9.8
COc1ccc(C2=NOC(C(=O)Nc3ccc(C)cc3)C2)cc1OC (stereo not given) | -28.0 | -0.67 | . | 9.2* | -26.6
COc1ccc(SCC(=O)c2cc(C)c(OC(=S)N(C)C)c(C)c2)cc1 | -5.8 | -0.48 | . | 7.7 | -25.9
CCN(CC(=O)Nc1cc(Cl)ccc1OC)CC(=O)NC1CCS(=O)(=O)C1 (stereo not given) | . | -0.15 | . | . | .
CCCN1CC=C2C(C#N)=C(N)C(C#N)(C#N)C(c3cccc(OC)c3OC)C2C1 (stereo not given) | -2.9 | . | -212.5 | 0.7 | -29.8
Cc1nn(C)c(C)c1C1Nc2ccccc2C(=O)N1O (stereo not given) | . | -0.14 | 0.0 | -0.6 | -19.5
C=CCNc1ncnc2c1[nH]c1ccc(Cl)cc12 | -28.2 | 0.14 | 93.1* | 1.3 | 0.0
CC(OC(=O)c1oc2ccccc2c1COc1ccccc1)C(=O)NC(N)=O (stereo not given) | . | 0.46 | . | 3.5 | .
O=C(COC(=O)Cc1c(Cl)cccc1Cl)Nc1ccccc1-c1ccccc1 | 2.5 | 0.11 | -53.9 | 10.4* | -61.2
Cc1cc(C)n(-c2nc(-c3ccccc3)cs2)n1 | -17.1 | -0.19 | . | 0.0 | -32.7
CSc1c(CC(=O)Nc2ccccc2)n(Cc2ccccc2)c2ccccc12 | 4.2 | 0.28 | . | 5.0 | -31.7
O=c1nc2c(O)cccn2c2c1c(=O)[nH]c1ccccc12 | 7.1 | 0.43 | 37.0 | 3.5 | -28.6
O=C1Nc2ccc3sc4ccccc4c3c2C1=O | . | 0.34 | . | . | .
CCOCCc1c(O)nc(SCC)[nH]c1=O | . | -0.62 | . | . | .
COc1ccc(-c2cc(C(F)(F)F)nc(SCC(=O)Nc3cc(C)on3)n2)cc1OC | -18.8 | -0.49 | 37.5 | 8.7* | -51.7
C=C1C(=O)C=C2CN(C(=O)c3ccccc3)[C@@](Cc3ccc(F)cc3)(C(=O)OC)[C@@H]12 | 42.8* | ? | -400.0 | 3.4 | -15.0
CC1(CCc2ccccc2)NC(=S)N(c2ccc(Cl)cc2)N1 (stereo not given) | -8.8 | -0.08 | ? | -0.1 | 97.5*
CCOC(=O)C1CCCN(C2CC(=O)N(c3ccc(C)cc3)C2=O)C1 (stereo not given) | -1.1 | -0.22 | 67.7* | 0.8 | 1.1
COc1ccc(CSc2nnc(Cc3sc(-c4ccccc4)nc3-c3ccccc3)o2)cc1 | 0.2 | -1.4 | -11.6 | 9.6* | -102.4
C/C(=N\NC(=O)c1cccc(Cl)c1)C1C(=O)c2ccccc2C1=O | 43.2* | 0.22 | 15.4 | 4.9 | -40.2
O=C(CSc1nnc(Nc2ccccc2F)s1)Nc1cccc(S(=O)(=O)N2CCCCC2)c1 | 1.1 | 0.28 | -24.1 | 10.2* | -26.0
SMILES | Yeast lifespan up | Ins promoter up | Insulin prom inh | RAM inhibit | Yeast growth inh
COc1ccc(-c2n[nH]c3c2C(c2ccc(OC)c(OC)c2)N(c2ccccc2)C3=O)cc1 (stereo not given) | 3.3 | . | 69.4* | 9.1* | -52.5
O=C(CSc1ccccc1)NCCCc1ccccc1 | . | 0.1 | . | 0.5 | .
CNC(=S)N(Cc1ccc(OC)cc1)Cc1cc2cc(C)ccc2[nH]c1=O | . | 0.34 | . | 8.5* | .
O=C(CCn1c(=O)c2ccccc2n(Cc2cc(=O)n3ccccc3n2)c1=O)NCc1ccco1 | 7.5 | -0.12 | -12.5 | 10.9* | -54.2
CCOC(=O)CN1CC23C=CC(O2)C(C(=O)Nc2cc(OC)ccc2OC)C3C1=O (stereo not given) | -6.2 | 4.17* | . | 3.4 | -36.3
CC1=C(C(=O)OCc2ccccc2)C(c2ccc(Cl)cc2)NC(=O)N1CCCCCC(=O)O (stereo not given) | 21.4 | -0.2 | 23.8 | 4.3 | -22.8
C=CCn1c(=NC(=O)c2cc(-c3cccs3)nc3ccccc23)sc2cc(S(N)(=O)=O)ccc21 | 0.3 | 8.96* | -32.0 | 6.9 | -42.8
N#CCc1nn(-c2ccccc2)c(N)c1C#N | 2.8 | 0.54 | -4.3 | 1.3 | -46.4
COCCNC(=O)COC(=O)c1cccnc1SC | . | . | . | 0.4 | .
NC(=O)C1CCN(S(=O)(=O)Cc2ccccc2Cl)CC1 | . | . | . | 0.0 | .
Cn1cnnc1-c1cccc(NC(=O)c2cc(F)c(F)cc2Cl)c1 | . | . | 5.0 | 4.2 | .
Cc1cc(Oc2ccccc2)nc(N)n1 | -6.5 | -0.44 | -123.8 | 0.7 | -16.1
N#CCCN1CCNCC1 | -8.5 | 0.56 | 67.9* | 0.4 | -3.0
C[C@H](NC(=O)c1nc[nH]c1C(=O)NCCCCCNC(=O)OC(C)(C)C)C(=O)OCc1ccccc1 | . | -0.24 | . | 1.6 | .
COCCCN1C(=O)c2[nH]nc(-c3ccccc3O)c2C1c1ccc(Cl)cc1 (stereo not given) | -8.7 | 0.61 | . | 1.9 | -52.9
CN(C)S(=O)(=O)Oc1cccc(C(=O)Nc2ccc(Cl)c(Cl)c2)c1 | -16.7 | -0.63 | 15.4 | 9.9* | -21.9
CN(Cc1ccccc1)S(=O)(=O)c1ccc2[nH]cc(C(=O)NCC3CCCO3)c(=O)c2c1 (stereo not given) | -14.6 | . | . | 8.7* | -34.5
Cc1ccc(S(=O)(=O)NN2C(=O)/C(=C/c3cccn3C)SC2=S)cc1 | 29.5* | 0.95 | -32.4 | 5.4 | -46.8
c1ccc(OCCOCCSc2ncccn2)cc1 | -18.3 | -0.16 | 80.8* | -0.4 | -3.4
COc1ccc(S(=O)(=O)Nc2cccc(F)c2)cc1C | . | . | -38.9 | -1.0 | .
Cc1cc(N2CCOCC2)nc2ccc(NC(=S)N3CCCCC3C)cc12 (stereo not given) | . | . | 72.7* | 0.3 | .
NNc1ccc2c(C(F)(F)F)cc(C(F)(F)F)nc2n1 | . | -0.66 | -92.3 | -0.2 | .
CCN(Cc1ccncc1)Cc1c(O)ccc2cc(Br)ccc12 | . | 1.02 | -13.3 | 0.3 | .
CC(=O)c1c(C(C)=O)c(C)n(NC(=O)c2cccnc2)c1C | 45.8* | 0.52 | 45.5 | 0.1 | -42.7
N#Cc1ccsc1NC(=O)COc1ccc(-c2nnco2)cc1 | . | 0.17 | 65.2* | 2.6 | -21.1
Cc1ccc(-c2cc(N)n(-c3ccccc3)n2)cc1 | -15.3 | 5.28* | 18.6 | 2.2 | -47.3
CCOc1cc(NC(=O)c2ccccn2)c(OCC)cc1NC(=O)c1cccc(C)c1 | . | -1.18 | . | 9.6* | .
Cc1ccc(C)c(NC(=O)c2ccc3ccccc3n2)c1 | -11.4 | -1.32 | 62.9 | 10.4* | -34.5
Cc1cc(C(=O)COc2ccccc2C(N)=O)c(C)n1C | . | 1.79 | . | 1.8 | .
